Data from ChEMBL document CHEMBL1123065, “Sleep-inducing N-alkyl-5-[m-(trifluoromethyl)phenyl]-5-hydroxy-2-pyrrolidinones and N-alkyl-3-(trifluoromethyl)cinnamamides” (J Med Chem, 1985).
Active and inactive are the calls of the source. The calls are words filed in the database; no cut-off is given here.

Experiments:
Mus musculus [1] = assay: Effective dose against loss of righting reflex in mice (10 mice per dose, ip); type: functional
How it was run: (§1)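 Mouse behaviour after ip dosing assessed by a modification of the method of ref 7; ataxia, docility and loss of righting reflex scored, 10 mice per dose, ED50 in mg/kg ip.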

Mus musculus [2] = assay: Effective dose against Mice ataxia, ip administration; type: functional; how it was run: as §1
Mus musculus [3] = assay: Ability to produce neurological deficit in the rotarod test (10 mice were used per dose, ip); type: functional
How it was run: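 Rotarod method of ref 10, intraperitoneal dosing, 10 mice per dose; neurological deficit scored and ND50 (mg/kg ip) derived.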

Mus musculus [4] = assay: Anticonvulsant activity against N-sulfamoylhexahydrozepine (10 mice were used per dose, ip); type: functional
How it was run: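 Mice given compound ip, 10 per dose, then challenged with N-sulfamoylhexahydroazepine by methods of ref 9; ED50 (mg/kg ip) for protection determined.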

Mus musculus [5] = assay: Ability to reinduce anesthesia (70 mg/kg, iv) following recovery of loss of righting reflex obtained with hexobarbital.; type: functional
[6] = Lethal dose was obtained by 2-h post administration (ip), using four male Royal Hart Wistar rats; type: toxicity, organism-based; details: rat, in vivo
How it was run: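 Male Royal Hart Wistar rats, 136-160 g, housed in pairs in wire cages, given compound ip; deaths read 2 h after dosing, four rats per compound; LD50 estimated by probit analysis.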

Mus musculus [7] = assay: Effective dose against Mice docility, ip administration; type: functional; how it was run: as §1
Monkey = assay: Ratio of the oral dose of the test compound relative to that of methaqualone (15 mg/kg, po) to induce sleep in Cebus monkey; type: functional
How it was run: (§2)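 Cebus monkeys restrained in chairs within sound-attenuated cubicles; dosing per os at 5:00 p.m., five channels recorded, EEG over 13.5 h, Monday–Thursday, visually scored. Each animal its own control versus last 15 control nights (intragastric carboxymethylcellulose placebo). Value is oral dose of test substance relative to methaqualone 15 mg/kg po inducing sleep in the same monkey; NA = no sleep at any dose.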

[8] = Ratio of the oral dose of the test compound relative to that of methaqualone (15 mg/kg, po) to induce sleep in Cebus monkey;NA is Not Active.; type: functional, organism-based; how it was run: as §2
Mus musculus [9] = assay: Effective dose against loss of righting reflex in mice;10 mice per dose(ip); type: functional; how it was run: as §1
[10] = Ratio of the oral dose of the test compound relative to that of methaqualone (15 mg/kg, po) to induce sleep in Cebus monkey; NA is Not Active.; type: functional, organism-based; how it was run: as §2

SMILES | ED50 (Mus musculus [1]) [mg/kg] | ED50 (Mus musculus [2]) [mg/kg] | ND50 (Mus musculus [3]) [mg/kg] | ED50 (Mus musculus [4]) [mg/kg] | RD50 (Mus musculus [5]) [mg/kg] | LD50 at 2 h [6] [mg/kg] | ED50 (Mus musculus [7]) [mg/kg] | Sleep ratio (Monkey) | Ratio [8] | ND50 (Mus musculus [9]) [mg/kg] | Ratio [10]
CN1CCN(C(=O)/C=C/c2cccc(C(F)(F)F)c2)CC1 | > 100 | > 100 | >75 | > 75 | >75 | 300 | > 100 |  |  |  | 
CN1C(=O)CCC1(O)c1ccc(C(F)(F)F)cc1 (stereo unspecified) | > 200 | > 200 | 140.5 | 132 | >200 | > 400 | > 200 |  |  |  | 
CNC(=O)/C(C)=C/c1cccc(C(F)(F)F)c1 | > 100 | 75 | >75 | 68.8 | 24.7 | 300 | 75 | 0.3 |  |  | 
CN1C(=O)CCC1(O)c1cccc(C(F)(F)F)c1 (stereo unspecified) | 133 | 129 | 106.5 | 51.6 | 45.1 | 367 | 93.8 | 1 |  |  | 
CCCN1C(=O)CCC1(O)c1cccc(C(F)(F)F)c1 (stereo unspecified) | 200 | > 200 | >200 | 150 | 131.9 | > 400 | > 200 |  |  |  | 
CNC(=O)/C=C/c1cccc(C(F)(F)F)c1 | 200 | 120 | 149 | 84.1 | 76.3 | 275 | 92.9 | 0.5 |  |  | 
O=C(CCC(=O)c1cccc(C(F)(F)F)c1)NC1CCCCC1 | > 200 | > 200 | >200 | > 200 | >200 | > 400 | > 200 |  |  |  | 
CCC(O)CNC(=O)/C=C/c1cccc(C(F)(F)F)c1 (stereo unspecified) | 92.9 | 90 | 57.9 | 64.4 | 68.8 | 333 | 87.5 |  | inactive |  | 
CCC(C)NC(=O)CCC(=O)c1cccc(C(F)(F)F)c1 (stereo unspecified) | > 200 | > 200 | >150 | > 200 | >50 | 300 | > 200 |  |  |  | 
NC(=O)/C=C/c1cccc(C(F)(F)F)c1 | 54.5 | 42.9 | 46.9 | 49.5 | 17.2 | 260 | 37.5 |  | inactive |  | 
CN1C(=O)CCC1(O)c1cccc(Cl)c1 (stereo unspecified) | > 200 | 186 | >150 | > 150 | >150 | > 400 | 158 |  |  |  | 
CCNC(=O)/C=C/c1cccc(C(F)(F)F)c1 |  | 90 |  |  | >75 | 333 |  |  |  | >75 | 
CN(C)C(=O)/C=C/c1cccc(C(F)(F)F)c1 |  | > 75 |  |  | >75 | 300 |  |  |  | >75 | 
CCN1C(=O)CCC1(O)c1cccc(C(F)(F)F)c1 (stereo unspecified) | > 100 | > 100 | >75 | > 75 | 68.8 | > 400 | > 100 |  |  |  | inactive
Cc1cccc(C2(O)CCC(=O)N2C)c1 (stereo unspecified) | 138 | 93 | 111.5 | 60.9 | 49.5 | 300 | 81.5 |  |  |  | inactive
Cc1ccccc1-n1c(C)nc2ccccc2c1=O [METHAQUALONE] | 39.8 | 34.4 | 31.5 | 31.5 | 21.9 | 565 | 35.6 | 1 |  |  | 
O=C1CCC(O)(c2cccc(C(F)(F)F)c2)N1 (stereo unspecified) | > 200 | > 200 | >200 | > 200 | 150 | > 400 | > 200 | 0.1 |  |  | 
CN1CCN(C(=O)CCC(=O)c2cccc(C(F)(F)F)c2)CC1 | > 50 | > 50 | >37.5 | > 37.5 | >37.5 | > 400 | > 50 |  |  |  | 
CC(C)NC(=O)CCC(=O)c1cccc(C(F)(F)F)c1 | > 200 | > 200 | >150 | > 150 | 126.9 | > 400 | > 200 |  |  |  | 
O=C(/C=C/c1cccc(C(F)(F)F)c1)NCCO | 186 | 117 | 115.8 | 100 | 66.7 | 400 | 78.6 |  |  |  | 
CC(C)CNC(=O)CCC(=O)c1cccc(C(F)(F)F)c1 | > 200 | > 200 | >200 | > 200 | >200 | 162 | > 200 |  |  |  | 
CCCCN1C(=O)CCC1(O)c1cccc(C(F)(F)F)c1 (stereo unspecified) | > 200 | > 200 | >200 | 183 | 150 | > 400 | > 200 |  | inactive |  | 
CN(C)C(=O)CCC(=O)c1cccc(C(F)(F)F)c1 | > 50 | > 50 | >37.5 | > 37.5 | 127.6 | 300 | > 50 |  |  |  | 
O=C(/C=C/c1ccccc1)NCCO [IDROCILAMIDE] | > 200 | 183 | >200 | 117 | 75 | > 400 | 183 |  |  |  | 
CN1C(=O)CCC1(O)c1ccccc1 (stereo unspecified) | > 200 | > 200 | >200 | 138 | 150 | 300 | > 200 |  |  |  | 
CNC(=O)/C=C(\C)c1cccc(C(F)(F)F)c1 | > 100 | 87.5 | >75 | > 75 | 56.3 | > 400 | 87.5 |  |  |  | 
